From ChEMBL document CHEMBL2034814, “Synthesis and evaluation of γ-lactam analogs of PGE₂ as EP4 and EP2/EP4 agonists” (Bioorg Med Chem, 2012) come the findings set out here.

For orientation: Ki means a measure of affinity in units of concentration, obtained from inhibition or displacement. Lower therefore signals higher affinity. What is called EC50 is the concentration needed to bring the measured effect to its halfway point.

Series [1] deals with Rattus norvegicus. Kind of series: Induction of bone fracture healing in CrJ:CD(SD)IGS rat assessed as breaking strength of fractured fibulae at 3 ug/kg administered tropically as PLGA microsphere formulation measured after 17 days relative to control. It counts as functional. An outline of the steps:
(§1)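 Male Sprague–Dawley rats, 8 weeks old. Under sodium pentobarbital (30–50 mg/kg) the left fibula midshaft was exposed and cut. Compound in PLGA microspheres injected topically at the fracture. At 17 days fibulae removed for three-point destructive bending; breaking strength expressed as % of the mean of nonfractured fibulae from intact rats, with vehicle-treated fractured controls.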

In series [2] the target is Prostaglandin E2 receptor EP2 subtype (Mus musculus, UniProt Q62053). Kind of series: Displacement of [3H]PGE2 from mouse EP2 receptor expressed in CHO cells after 60 mins by scintillation counting. It counts as cell-based.
For series [3], the target named is Prostaglandin E2 receptor EP2 subtype (Rattus norvegicus, UniProt Q62928). As to the kind of experiment: Agonist activity at rat EP2 receptor expressed in CHO cells assessed as cAMP production after 10 mins by radioimmunoassay. It counts as functional, cell-based. In outline:
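CHO cells expressing rat EP2 receptor, seeded 1 × 10^5 cells/well and grown 2 days; washed, incubated 10 min at 37 °C in MEM with 2 µM diclofenac, then preincubated 10 min in assay medium with 1% BSA. Compound added, 10 min at 37 °C, stopped with ice-cold 10% trichloroacetic acid; cAMP measured by radioimmunoassay.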
In general terms: cAMP levels reflect the balance of adenylyl cyclase and phosphodiesterase activity.

Series [4] deals with Rattus norvegicus. Kind of series: Induction of bone fracture healing in CrJ:CD(SD)IGS rat assessed as breaking strength of fractured fibulae at 30 ug/kg administered tropically as PLGA microsphere formulation measured after 17 days relative to control. It counts as functional. In outline:
as §1

Series [5] concerns Rattus norvegicus. Kind of series: Induction of bone fracture healing in CrJ:CD(SD)IGS rat assessed as breaking strength of fractured fibulae at 300 ug/kg administered tropically as PLGA microsphere formulation measured after 17 days relative to control. The format is functional. In outline:
as §1

For series [6], the system named is Rattus norvegicus. Kind of series: Induction of bone fracture healing in CrJ:CD(SD)IGS rat assessed as breaking strength of fractured fibulae at 10 ug/kg administered tropically as PLGA microsphere formulation measured after 17 days relative to control. The format is functional. In outline:
as §1

Series [7] deals with Prostaglandin E2 receptor EP4 subtype (Mus musculus, UniProt P32240). As to the kind of experiment: Displacement of [3H]PGE2 from mouse EP4 receptor expressed in CHO cells after 60 mins by scintillation counting. It counts as cell-based. For orientation: Displacement assays read how much labelled ligand stays bound in the presence of the test substance.
Series [8] concerns the target T1, Prostaglandin E2 receptor EP1 subtype (Mus musculus, UniProt P35375).
T1 sequence (P35375 whole entry): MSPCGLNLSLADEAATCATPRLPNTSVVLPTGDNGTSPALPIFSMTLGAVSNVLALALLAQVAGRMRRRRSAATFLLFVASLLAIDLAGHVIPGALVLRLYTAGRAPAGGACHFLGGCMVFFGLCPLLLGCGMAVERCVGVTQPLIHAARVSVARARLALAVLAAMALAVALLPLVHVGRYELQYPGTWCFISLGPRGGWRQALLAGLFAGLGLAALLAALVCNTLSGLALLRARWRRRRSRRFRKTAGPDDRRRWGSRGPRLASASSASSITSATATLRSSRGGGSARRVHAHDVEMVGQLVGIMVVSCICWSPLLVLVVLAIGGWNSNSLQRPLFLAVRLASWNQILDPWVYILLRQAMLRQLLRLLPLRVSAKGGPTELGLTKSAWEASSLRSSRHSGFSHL
As to the kind of experiment: Displacement of [3H]PGE2 from mouse EP1 receptor expressed in CHO cells after 20 mins by scintillation counting. It counts as cell-based.

Series [9] is described as follows: Drug release from PLGA microsphere assessed as compound remaining in microsphere at 100 ug/ml after 21 days. The format is physicochemical. The conditions noted are these: 504 h.
Series [10] is described as follows: Drug release from PLGA microsphere assessed as compound remaining in microsphere at 100 ug/ml after 14 days. It counts as physicochemical. The conditions noted are these: 336 h.
For series [11], the system named is Rattus norvegicus. As to the kind of experiment: Induction of bone fracture healing in CrJ:CD(SD)IGS rat assessed as breaking strength of fractured fibulae administered tropically as PLGA microsphere formulation measured after 17 days relative to control. It counts as functional, organism-based. An outline of the steps:
as §1

In series [12] the target is T2, Prostaglandin E2 receptor EP3 subtype (Mus musculus, UniProt P30557).
T2 sequence (P30557 whole entry): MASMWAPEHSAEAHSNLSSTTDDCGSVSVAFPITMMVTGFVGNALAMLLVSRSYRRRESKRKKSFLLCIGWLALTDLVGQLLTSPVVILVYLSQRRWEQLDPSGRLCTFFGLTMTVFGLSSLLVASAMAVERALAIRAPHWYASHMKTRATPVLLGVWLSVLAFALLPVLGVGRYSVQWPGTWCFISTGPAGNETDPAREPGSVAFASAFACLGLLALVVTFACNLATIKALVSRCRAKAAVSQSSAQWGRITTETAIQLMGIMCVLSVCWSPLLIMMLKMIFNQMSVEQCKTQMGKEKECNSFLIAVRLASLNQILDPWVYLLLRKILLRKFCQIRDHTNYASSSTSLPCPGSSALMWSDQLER
As to the kind of experiment: Displacement of [3H]PGE2 from mouse EP3 receptor expressed in CHO cells after 60 mins by scintillation counting. The format is cell-based.

A short description of series [13]: Drug release from PLGA microsphere assessed as compound remaining in microsphere at 100 ug/ml after 28 days. It counts as physicochemical. The conditions noted are these: 672 h.
Series [14] deals with Prostaglandin E2 receptor EP4 subtype (Rattus norvegicus, UniProt P43114). As to the kind of experiment: Agonist activity at rat EP4 receptor expressed in CHO cells assessed as cAMP production after 10 mins by radioimmunoassay. It counts as functional, cell-based.
Series [15] concerns Rattus norvegicus. Kind of series: Induction of bone fracture healing in CrJ:CD(SD)IGS rat assessed as breaking strength of fractured fibulae at 100 ug/kg administered tropically as PLGA microsphere formulation measured after 17 days relative to control. It counts as functional. In outline:
as §1

Series [16] is described as follows: Drug release from PLGA microsphere assessed as compound remaining in microsphere at 100 ug/ml after 7 days. The format is physicochemical. Conditions: 168 h.
Series [17] has as its system Rattus norvegicus. Kind of series: Toxicity in CrJ:CD(SD)IGS rat assessed as change in heart rate at 3000 ug/kg, administered tropically as PLGA microsphere formulation. It counts as organism-based. Conditions: in vivo, topical_or_ocular, 3 mg/kg. In outline: (§2)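 Male Sprague–Dawley rats, 7–9 weeks old, anesthetized with urethane (1.5 g/kg, sc); compound given as PLGA microsphere formulation, with heart rate and mean blood pressure monitored.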

The test system of series [18] is Rattus norvegicus. As to the kind of experiment: Toxicity in CrJ:CD(SD)IGS rat assessed as change in heart rate at 1000 ug/kg, administered tropically as PLGA microsphere formulation. It counts as organism-based. Conditions: in vivo, topical_or_ocular, 1 mg/kg. In outline: as §2
Series [19] concerns Rattus norvegicus. As to the kind of experiment: Toxicity in CrJ:CD(SD)IGS rat assessed as change in mean blood pressure at 300 ug/kg administered tropically as PLGA microsphere formulation. It counts as organism-based. Conditions: in vivo, topical_or_ocular, 0.3 mg/kg. In outline:
as §2

Series [20] concerns Rattus norvegicus. As to the kind of experiment: Toxicity in CrJ:CD(SD)IGS rat assessed as change in mean blood pressure at 1000 ug/kg administered tropically as PLGA microsphere formulation. The format is organism-based. The conditions noted are these: in vivo, topical_or_ocular, 1 mg/kg. An outline of the steps:
as §2

In series [21] the test system is Rattus norvegicus. As to the kind of experiment: Toxicity in CrJ:CD(SD)IGS rat assessed as change in mean blood pressure at 3000 ug/kg administered tropically as PLGA microsphere formulation. The format is organism-based. Conditions: in vivo, topical_or_ocular, 3 mg/kg. An outline of the steps: as §2
Series [22] has as its system Rattus norvegicus. As to the kind of experiment: Toxicity in CrJ:CD(SD)IGS rat assessed as change in heart rate at 300 ug/kg, administered tropically as PLGA microsphere formulation. It counts as organism-based. Conditions: in vivo, topical_or_ocular, 0.3 mg/kg. An outline of the steps: as §2
Series [23] in a line: Drug release from PLGA microsphere assessed as compound remaining in microsphere at 100 ug/ml after 7 days in presence of 5% methanol. It counts as physicochemical. Conditions: 168 h.
Series [24] can be described thus: Drug release from PLGA microsphere assessed as compound remaining in microsphere at 100 ug/ml after 28 days in presence of 5% methanol. The format is physicochemical. The conditions noted are these: 672 h.
Series [25] in a line: Drug release from PLGA microsphere assessed as compound remaining in microsphere at 100 ug/ml after 14 days in presence of 5% methanol. It counts as physicochemical. Conditions: 336 h.
A short description of series [26]: Drug release from PLGA microsphere assessed as compound remaining in microsphere at 100 ug/ml after 21 days in presence of 5% methanol. The format is physicochemical. Conditions: 504 h.
The test system of series [27] is Rattus norvegicus. As to the kind of experiment: Induction of bone fracture healing in CrJ:CD(SD)IGS rat assessed as breaking strength of fractured fibulae at 1 ug/kg administered tropically as PLGA microsphere formulation measured after 17 days relative to control. It counts as functional. In outline: as §1

SMILES strings stand for the structures.

Sequence of Prostaglandin E2 receptor EP4 subtype (Rattus norvegicus, UniProt P43114) (P43114 whole entry): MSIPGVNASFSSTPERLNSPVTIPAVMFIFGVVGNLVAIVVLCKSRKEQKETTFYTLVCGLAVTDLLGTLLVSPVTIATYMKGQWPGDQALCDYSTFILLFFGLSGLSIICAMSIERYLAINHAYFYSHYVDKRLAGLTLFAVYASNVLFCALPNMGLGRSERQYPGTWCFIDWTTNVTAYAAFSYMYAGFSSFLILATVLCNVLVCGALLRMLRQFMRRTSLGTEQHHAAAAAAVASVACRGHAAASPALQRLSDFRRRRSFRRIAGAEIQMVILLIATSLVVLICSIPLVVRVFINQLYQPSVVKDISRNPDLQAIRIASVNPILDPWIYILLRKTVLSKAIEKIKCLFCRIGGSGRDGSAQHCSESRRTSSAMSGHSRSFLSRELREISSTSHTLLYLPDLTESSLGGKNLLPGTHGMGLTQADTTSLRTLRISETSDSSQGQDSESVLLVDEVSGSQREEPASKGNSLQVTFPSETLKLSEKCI
Sequence of Prostaglandin E2 receptor EP4 subtype (Mus musculus, UniProt P32240) (P32240 whole entry): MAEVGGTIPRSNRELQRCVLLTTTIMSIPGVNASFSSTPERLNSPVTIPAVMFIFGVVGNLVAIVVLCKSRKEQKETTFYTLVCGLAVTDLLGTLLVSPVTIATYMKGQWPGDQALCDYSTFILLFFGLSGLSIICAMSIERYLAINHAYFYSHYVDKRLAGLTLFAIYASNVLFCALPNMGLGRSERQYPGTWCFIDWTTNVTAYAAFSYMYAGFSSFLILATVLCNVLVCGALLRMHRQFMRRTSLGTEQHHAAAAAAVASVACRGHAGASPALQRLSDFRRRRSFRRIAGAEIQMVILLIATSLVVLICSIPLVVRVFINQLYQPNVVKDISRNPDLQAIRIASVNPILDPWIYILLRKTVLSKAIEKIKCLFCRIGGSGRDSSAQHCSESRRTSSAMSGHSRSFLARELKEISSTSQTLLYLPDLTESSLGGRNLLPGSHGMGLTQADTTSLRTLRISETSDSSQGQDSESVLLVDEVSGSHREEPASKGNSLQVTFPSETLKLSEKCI
Sequence of Prostaglandin E2 receptor EP2 subtype (Mus musculus, UniProt Q62053) (Q62053 whole entry): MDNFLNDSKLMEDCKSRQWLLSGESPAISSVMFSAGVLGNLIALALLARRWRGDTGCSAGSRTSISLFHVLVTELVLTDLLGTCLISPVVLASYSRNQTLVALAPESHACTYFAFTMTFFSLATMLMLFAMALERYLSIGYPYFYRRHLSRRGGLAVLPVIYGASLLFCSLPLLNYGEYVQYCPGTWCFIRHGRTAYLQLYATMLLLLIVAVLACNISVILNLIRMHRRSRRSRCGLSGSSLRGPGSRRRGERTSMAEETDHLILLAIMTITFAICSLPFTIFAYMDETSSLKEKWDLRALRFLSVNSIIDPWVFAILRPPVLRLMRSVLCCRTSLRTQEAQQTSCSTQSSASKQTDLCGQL
Sequence of Prostaglandin E2 receptor EP2 subtype (Rattus norvegicus, UniProt Q62928) (Q62928 whole entry): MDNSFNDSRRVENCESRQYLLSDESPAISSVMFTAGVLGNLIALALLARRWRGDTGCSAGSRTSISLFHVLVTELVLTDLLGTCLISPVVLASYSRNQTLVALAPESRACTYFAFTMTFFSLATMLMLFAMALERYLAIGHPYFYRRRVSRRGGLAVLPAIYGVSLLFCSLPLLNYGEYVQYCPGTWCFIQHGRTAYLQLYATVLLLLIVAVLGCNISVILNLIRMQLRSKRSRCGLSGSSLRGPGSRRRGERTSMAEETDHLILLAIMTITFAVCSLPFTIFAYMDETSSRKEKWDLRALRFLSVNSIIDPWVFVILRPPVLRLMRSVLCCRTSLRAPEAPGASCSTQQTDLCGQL

For `Cc1ccc2nc(-c3cccc(C[C@H](O)/C=C/[C@H]4CCC(=O)N4CCSc4nc(C(=O)O)cs4)c3)oc2c1`, the Activity with Rattus norvegicus [1] amounted to 84.4%; in the series on Rattus norvegicus [4], 71.6%; with Rattus norvegicus [5] it was 167.4%; in the series with Rattus norvegicus [6], 87.1%; in series [9], 86.6%; in series [10], 95%. The Activity result is “Dose-dependent effect” in the series on Rattus norvegicus [11], 87.6% in series [13], 124.6% in the series with Rattus norvegicus [15] and 100% in series [16]. The Ki is 56 nM in [2], 0.16 nM in series [7], 200 nM in [8] and more than 10000 nM in series [12]. The EC50 in series [3] worked out at 3200 nM; in series [14] it was 1.6 nM.

Consider `O=C(O)CCCSCCN1C(=O)CC[C@@H]1/C=C/[C@@H](O)Cc1cccc(-c2cc3ccccc3o2)c1`, for which the Ki in series [2] is 2000 nM; in series [7] it was 0.1 nM; in series [8] it was more than 10000 nM; in series [12] it was more than 10000 nM. Further, the Activity was 95.4% in the series with Rattus norvegicus [4]; 111.4% in the series with Rattus norvegicus [17]; 154% in the series with Rattus norvegicus [5]; 104.6% in the series on Rattus norvegicus [18]; 98.4% in the series with Rattus norvegicus [19]; 98.2% with Rattus norvegicus [20]. In addition, the Activity in [9] was 83.5%; in series [10] it was 91.1%; in the series with Rattus norvegicus [11] it was “Dose-dependent effect”; with Rattus norvegicus [21], 97.3%; in the series with Rattus norvegicus [22] it was 106.3%; in series [13] it was 46.3%. The Activity in the series on Rattus norvegicus [15] came to 136.3%; in series [16], 94.8%. Besides, the EC50 in series [14] came out at 7 nM.

`Cc1ccc2oc(-c3cccc(C[C@H](O)/C=C/[C@H]4CCC(=O)N4CCSc4nc(C(=O)O)cs4)c3)nc2c1`: the Activity in the series on Rattus norvegicus [1] was 77.7%; with Rattus norvegicus [4], 98.1%; in series [23], 99.6%; in the series with Rattus norvegicus [5], 144.3%; with Rattus norvegicus [6], 87.7%; in series [24], 79.3%. Besides, the Activity result in the series with Rattus norvegicus [11] was “Dose-dependent effect”; in series [25], 93.1%; in [26], 85.2%; in the series with Rattus norvegicus [15], 136%. The Ki is 21 nM in [2], 0.21 nM in [7], 1300 nM in [8] and more than 10000 nM in series [12]. Besides, the 50% effective concentration (EC50) in series [3] is more than 10000 nM; in series [14] it was 8.8 nM.

For the compound `O=C(O)c1csc(SCCN2C(=O)CC[C@@H]2/C=C/[C@@H](O)Cc2cccc(-c3cc4ccccc4o3)c2)n1`, the Activity in the series on Rattus norvegicus [1] was 83.3%; in the series with Rattus norvegicus [4], 116.6%; in the series on Rattus norvegicus [27], 76.1%; with Rattus norvegicus [6], 104.2%; in [9] it was 80.1%; in series [10], 88.6%. The Activity result was “Dose-dependent effect” with Rattus norvegicus [11], 60.8% in series [13] and 95.7% in series [16]. Moreover, the Ki in series [2] is 2.1 nM; in series [7], 0.12 nM; in series [8], 2700 nM; in [12] it was 1700 nM. Besides, the results for the EC50 in [3] and in series [14] were 1500 nM and 5.3 nM, respectively.
